Positions count from the first letter of the chain named.
Tests used:
[1] = Half life in monkey at 1 mg/kg, iv by LC-MS method; type: ADME, organism-based, Macaca mulatta; details: rhesus monkey, in vivo
Outline: (§1)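 Single dose in dog or monkey, 1 mg/kg IV or 2.5 mg/kg PO. Plasma drug measured by LC-MS after acetonitrile protein precipitation with an internal standard. Quantified by linear regression of parent/internal-standard peak-area ratio against spiked standards.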

[2] = AUClast in mouse at 3 mg/kg, po by LC-MS method; type: ADME, organism-based; parameters: dose 3 mg/kg, time 0 - last, route oral; details: in vivo
Outline: (§2)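 Single dose, 3 mg/kg, in mouse or rat. IV vehicle: DMSO:Tween 80:PEG-400:D5W 2:5:20:73 (v/v). PO vehicle: Phosol 53 MCT:PEG-400:Poloxamer 124:Cremophor RH40 40:20:20:20 (w/w). Acetonitrile protein precipitation, then LC-MS/MS in negative-ion MRM against an internal standard; LOQ ~20 ng/mL.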

[3] = Cmax in rat at 3 mg/kg, po by LC-MS method; type: ADME, organism-based; parameters: dose 3 mg/kg, route oral; details: in vivo; outline: as §2
[4] = Apparent volume of distribution in dog at 1 mg/kg, iv by LC-MS method; type: ADME, organism-based, Canis lupus familiaris; details: in vivo, read-out: Vc; outline: as §1
[5] = AUClast in monkey at 1 mg/kg, iv by LC-MS method; type: ADME, organism-based, Macaca mulatta; parameters: dose 1 mg/kg, time 0 - last, route intravenous; details: rhesus monkey, in vivo; outline: as §1
[6] = AUClast in dog at 1 mg/kg, iv by LC-MS method; type: ADME, organism-based, Canis lupus familiaris; parameters: dose 1 mg/kg, route intravenous, time 0 - last; details: in vivo; outline: as §1
[7] = Tmax in monkey at 2.5 mg/kg, po by LC-MS method; type: ADME, organism-based, Macaca mulatta; details: rhesus monkey, in vivo; outline: as §1
[8] = Drug level in dog at 2.5 mg/kg, po at 24 hrs by LC-MS method; type: ADME, organism-based, Canis lupus familiaris; details: in vivo, read-out: Drug uptake; outline: as §1
[9] = Drug level in rat at 3 mg/kg, po at 24 hrs by LC-MS method; type: ADME, organism-based; details: in vivo, read-out: Drug uptake; outline: as §2
[10] = Oral bioavailability in mouse at 3 mg/kg by LC-MS method; type: ADME, organism-based; details: in vivo; outline: as §2
[11] = AUClast in dog at 2.5 mg/kg, po by LC-MS method; type: ADME, organism-based, Canis lupus familiaris; parameters: dose 2.5 mg/kg, route oral, time 0 - last; details: in vivo; outline: as §1
[12] = Half life in mouse at 3 mg/kg, iv by LC-MS method; type: ADME, organism-based; details: in vivo; outline: as §2
[13] = Oral bioavailability in monkey at 2.5 mg/kg by LC-MS method; type: ADME, organism-based, Macaca mulatta; details: rhesus monkey, in vivo; outline: as §1
[14] = Apparent volume of distribution in mouse at 3 mg/kg, iv by LC-MS method; type: ADME, organism-based; details: in vivo, read-out: Vc; outline: as §2
[15] = Tmax in dog at 2.5 mg/kg, po by LC-MS method; type: ADME, organism-based, Canis lupus familiaris; details: in vivo; outline: as §1
[16] = Half life in dog at 1 mg/kg, iv by LC-MS method; type: ADME, organism-based, Canis lupus familiaris; details: in vivo; outline: as §1
[17] = Half life in monkey at 2.5 mg/kg, po by LC-MS method; type: ADME, organism-based, Macaca mulatta; details: rhesus monkey, in vivo; outline: as §1
[18] = Plasma clearance in monkey at 1 mg/kg, iv by LC-MS method; type: ADME, organism-based, Macaca mulatta; details: rhesus monkey; outline: as §1
[19] = Half life in dog at 2.5 mg/kg, po by LC-MS method; type: ADME, organism-based, Canis lupus familiaris; details: in vivo; outline: as §1
[20] = tested on: T1, Nonstructural protein 5A (Hepatitis C virus), Q5L478 [Y93N]; test: Inhibition of NS5A Y93N mutant in HuH7 cell infected HCV genotype 1a H77 assessed as decrease in viral replication after 4 days by luciferase reporter gene assay relative to wild type protein; details: Hepatitis C virus (isolate H77)
T1 sequence (whole entry): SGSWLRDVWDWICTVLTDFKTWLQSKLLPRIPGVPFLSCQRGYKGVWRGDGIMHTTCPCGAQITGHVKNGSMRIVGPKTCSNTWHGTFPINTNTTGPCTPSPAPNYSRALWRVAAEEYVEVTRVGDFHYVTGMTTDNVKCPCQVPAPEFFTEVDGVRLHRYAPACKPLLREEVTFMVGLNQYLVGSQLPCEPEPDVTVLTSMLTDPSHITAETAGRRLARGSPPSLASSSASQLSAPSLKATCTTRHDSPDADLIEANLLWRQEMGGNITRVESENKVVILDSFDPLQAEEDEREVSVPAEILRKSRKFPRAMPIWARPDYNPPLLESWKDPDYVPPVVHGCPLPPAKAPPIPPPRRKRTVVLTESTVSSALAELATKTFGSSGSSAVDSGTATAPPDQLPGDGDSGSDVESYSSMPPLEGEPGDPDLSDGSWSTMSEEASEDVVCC
Outline: (§3)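 Stable subgenomic luciferase replicons in Huh-7 cells: genotype 1a-H77 carrying NS5A substitutions M28T, Q30E, Q30R, Y93C, Y93H or Y93N, tested alongside the wild-type replicon. Cells are incubated 4 days with compound in DMEM with 5% FBS. Luciferase read-out, EC50 by 4-parameter logistic fit, and fold change versus wild type.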

[21] = Half life in rat at 3 mg/kg, iv by LC-MS method; type: ADME, organism-based; details: in vivo; outline: as §2
[22] = AUClast in rat at 3 mg/kg, po by LC-MS method; type: ADME, organism-based; parameters: dose 3 mg/kg, route oral, time 0 - last; details: in vivo; outline: as §2
[23] = tested on: T1, Nonstructural protein 5A (Hepatitis C virus), Q5L478 [Y93N]; test: Inhibition of NS5A Y93N mutant in HuH7 cell infected HCV genotype 1b Con1 assessed as decrease in viral replication after 4 days by luciferase reporter gene assay relative to wild type protein; details: Hepatitis C virus (isolate Con1)
Outline: as §3, with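 “1b-Con1” for “1a-H77”, “NS5A” for “NS5A substitutions M28T, Q30E, Q30R, Y93C,”, “from a” for “by”, “expressed as” for “and”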

[24] = Half life in rat at 3 mg/kg, po by LC-MS method; type: ADME, organism-based; details: in vivo; outline: as §2
[25] = Cmax in dog at 2.5 mg/kg, po by LC-MS method; type: ADME, organism-based, Canis lupus familiaris; parameters: dose 2.5 mg/kg, route oral; details: in vivo; outline: as §1
[26] = tested on: T2, Nonstructural protein 5A (Hepatitis C virus), Q5L478 [Y93H]; test: Inhibition of NS5A Y93H mutant in HuH7 cell infected HCV genotype 1a H77 assessed as decrease in viral replication after 4 days by luciferase reporter gene assay relative to wild type protein; details: Hepatitis C virus (isolate H77); outline: as §3
T2 sequence (whole entry): T1 sequence (whole entry) with N93H

[27] = Tmax in mouse at 3 mg/kg, po by LC-MS method; type: ADME, organism-based; details: in vivo

For `COC(=O)N[C@H](C(=O)N1CCC[C@H]1c1nc2cc([C@H]3CC[C@H](c4cc5nc([C@@H]6CCCN6C(=O)[C@@H](NC(=O)OC)[C@@H](C)OC)[nH]c5cc4F)N3c3cc(F)c(N4CCC(c5ccc(F)cc5)CC4)c(F)c3)c(F)cc2[nH]1)[C@@H](C)OC` [PIBRENTASVIR], the half-life [1] was 8.3 h, the AUC(0-t) [2] was 20000 ng·h/mL and the Cmax [3] was 250 nM. For the same compound, the Vd [4] was 0.1 L/kg, the AUC(0-t) [5] was 6470 ng·h/mL and the AUC(0-t) [6] was 10600 ng·h/mL. For the same compound, the Tmax [7] was 4 h, the concentration at 24 h [8] was 82 nM and the concentration at 24 h [9] was 41 nM. For the same compound, the bioavailability [10] was 7.9%, the AUC(0-t) [11] was 5990 ng·h/mL and the half-life [12] was 2 h. For the same compound, the bioavailability [13] was 14.1%, the Vd [14] was 0.09 L/kg and the Tmax [15] was 3.67 h. It also gave a half-life [16] of 7.1 h, a half-life [17] of 5.69 h and a clearance [18] of 2.5 mL/min/kg. It also gave a half-life [19] of 8.3 h, a fold change (FC) [20] of 6.7 and a half-life [21] of 6.2 h. The AUC(0-t) [22] was 3600 ng·h/mL, the fold change (FC) [23] was 0.6 and the half-life [24] was 7 h. It also gave a Cmax [25] of 562 nM, a fold change (FC) [26] of 6.7 and a Tmax [27] of 11 h.

— ChEMBL document CHEMBL4177761, “Highlights of the Structure-Activity Relationships of Benzimidazole Linked Pyrrolidines Leading to the Discovery of the Hepatitis C Virus NS5A Inhibitor Pibrentasvir (ABT-530)” (J Med Chem, 2018)
